Test results taken from ChEMBL document CHEMBL3351691, “Steroidal alkaloids from the marine sponge Corticium niger that inhibit growth of human colon carcinoma cells” (2014).
Active and inactive are the calls of the source. The calls are words filed in the database; no cut-off is given here.

Columns and labels:
COLO 205 = assay: Antiproliferative activity against human COLO205 cells assessed as growth inhibition after 48 hrs by XTT assay; type: functional, cell-based
Method in brief: (§1)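 Cells were seeded into 384-well plates (COLO205 at […] cells/well, KM12 at 2.5×10^5 cells/well) and preincubated for 24 h. DMSO samples were diluted 1:25 in medium, then given five 2:1 serial dilutions and tested in duplicate (0.4% final DMSO). Exposure was 48 h at 37 °C. XTT was then added, and formazan was read after 4 h at 450 nm against a 650 nm reference.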

HCT-15 = assay: Antiproliferative activity against human HCT15 cells assessed as growth inhibition after 48 hrs by XTT assay; type: functional, cell-based
SW-620 = assay: Antiproliferative activity against human SW620 cells assessed as growth inhibition after 48 hrs by XTT assay; type: functional, cell-based
HCC 2998 = assay: Antiproliferative activity against human HCC2998 cells assessed as growth inhibition after 48 hrs by XTT assay; type: functional, cell-based
HT-29 = assay: Antiproliferative activity against human HT-29 cells assessed as growth inhibition after 48 hrs by XTT assay; type: functional, cell-based
HCT-116 = assay: Antiproliferative activity against human HCT116 cells assessed as growth inhibition after 48 hrs by XTT assay; type: functional, cell-based
KM12 = assay: Antiproliferative activity against human KM12 cells assessed as growth inhibition after 48 hrs by XTT assay; type: functional, cell-based; method in brief: as §1
[1] = Antiproliferative activity against human NCI60 cells assessed as growth inhibition after 48 hrs by XTT assay; type: functional; conditions: NCI60, 48 h

| Compound | growth inhibition (GI) (COLO 205) | growth inhibition (GI) (HCT-15) | growth inhibition (GI) (SW-620) | growth inhibition (GI) (HCC 2998) | growth inhibition (GI) (HT-29) | growth inhibition (GI) (HCT-116) | growth inhibition (GI) (KM12) | GI50 [1] [µM] |
| --- | --- | --- | --- | --- | --- | --- | --- | --- |
| CC(=O)O[C@H]1[C@H](N)CC[C@]2(C)[C@H]3CC[C@]4(C)[C@@H]([C@H](C)CC5NCCC5=C(C)C)CC[C@H]4C3=CC[C@@H]12 (stereo partly drawn) | Active | Active | Active | Active | Active | Active | Active | 2.4 |
| CC(C)C1CCN(C)C1C[C@@H](C)[C@H]1CC[C@H]2C3=CC[C@H]4[C@H](N)C=CC[C@]4(C)[C@H]3CC[C@]12C (stereo partly drawn) | Active | Active | Active | Active | Active | Active | Active | – |
| CC(C)=C1CCNC1C[C@@H](C)[C@H]1CC[C@H]2C3=CC[C@H]4C[C@H](N)CC[C@]4(C)[C@H]3CC[C@]12C (stereo partly drawn) | Active | Active | Active | Active | Active | Active | Active | 11.5 |
